Only some compounds are listed: those with a hit (about 2% of all), similar ones and a draw of the others.
Dynein transport: blocks dynein driven cargo transport along microtubules; 3617.4 mouse cells, GR-EGFP nuclear translocation imaging; test concentration mostly 20 µM; stimulated with dexamethasone, 1 µM; active compounds read low; z-score, hits read low; actives 0.47% (n = 220,000);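 active = plate z-score of nuclear minus cytoplasmic receptor signal below a set negative limit, without overly bright fluorescence or cell loss, cut at about -3.5 in these data, passing the limit was not always enough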;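 also: z-score of nuclear minus cytoplasmic ring GR-EGFP intensity difference per well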
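Medium: Induction medium lacking tetracycline, stripped serum | Probe or stimulus: 1.0 µM final dexamethasone stimulus | Schedule: 48 h induction, then 1 h compound, then 30 min agonist, 37 °C | Signal: Automated 10x imaging of fixed Hoechst-stained cells | Evaluation: Per-cell GR-EGFP intensity, nucleus versus surrounding cytoplasmic ring, well-averaged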
Autophagy HCS: alters autophagy in cells; MEF GFP-LC3 puncta imaging; test concentration mostly 10 µM; calls only at 10 µM (by protocol); actives 0.98% (n = 190,000);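 active = percentage of spot-positive cells more than 3 SD above its plate mean, without a fluorescence outlier flag or 80% toxicity; inconclusive = no clear call, values can overlap the other calls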;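 also: spot-positive cell cutoff set from DMSO-treated cells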
Furin inh: blocks human furin protease activity; P09958; purified furin, fluorogenic substrate cleavage; inhibition, % at 20 µM or 30 µM; actives 0.061% (n = 220,000); in the data active = inhibition above about 25%
Target sequence (P09958 108-714 limits assumed): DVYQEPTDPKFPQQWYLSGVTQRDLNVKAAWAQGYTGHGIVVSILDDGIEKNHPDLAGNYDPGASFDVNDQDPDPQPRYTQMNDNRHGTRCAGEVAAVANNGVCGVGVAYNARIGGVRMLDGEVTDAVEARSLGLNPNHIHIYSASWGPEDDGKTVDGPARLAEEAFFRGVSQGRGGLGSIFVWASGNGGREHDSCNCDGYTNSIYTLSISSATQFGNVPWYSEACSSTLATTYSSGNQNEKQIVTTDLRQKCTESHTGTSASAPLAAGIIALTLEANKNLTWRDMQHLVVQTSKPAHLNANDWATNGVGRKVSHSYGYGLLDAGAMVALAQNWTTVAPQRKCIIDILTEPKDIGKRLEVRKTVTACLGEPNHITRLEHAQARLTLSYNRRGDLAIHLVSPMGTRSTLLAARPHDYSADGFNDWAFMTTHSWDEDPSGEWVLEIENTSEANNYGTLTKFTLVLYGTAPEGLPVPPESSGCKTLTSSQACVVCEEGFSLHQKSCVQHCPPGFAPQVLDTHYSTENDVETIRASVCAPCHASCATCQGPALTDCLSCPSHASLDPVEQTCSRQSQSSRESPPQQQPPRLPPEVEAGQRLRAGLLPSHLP
Insulin prom inh: TRM-6 insulin promoter activity inhibition; TRM-6 cells, insulin promoter-eGFP reporter, imaging; reporter expression induced with tamoxifen; inhibition, % at 2 µM; actives 0.9% (n = 130,000); AID 1273;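 active = inhibition above the mean plus 3 SD, with well images judged a real hit on visual review, cut at about 60% in these data, passing the limit was not always enough; inconclusive = inhibition over the cutoff but images rejected on review; inactive = inhibition not above the cutoff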
Ins promoter up: MIN6 insulin promoter up-regulation; z-score at 5 µM; MIN6 insulin promoter-GFP reporter, high-content imaging; active compounds read high; actives 0.3% (n = 190,000);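 active = z-score above 3 at 5 µM with at least 500 cells counted in the well; inconclusive = wells under 500 cells, flagged as cytotoxic or low count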
HSV augment: HSV replication enhancement. HSV replication augmentation in cells, fold increase. maximum fold increase. actives 0.005% (n = 220,000). AID 1956; in the data active = maximum fold increase above about 1.5; inconclusive = no clear call, values can overlap the other calls; tested in PC3 cells
Dynein confirm: dynein cargo transport inhibition, confirmation | 3617.4 GR-EGFP nuclear translocation imaging, dexamethasone-induced | actives 69% (n = 1,000) | calls only at 20 µM | shares compounds with Dynein transport;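 active = inhibition of receptor movement into the nucleus at or above a set limit in both runs, with normal cell brightness and cell count; inconclusive = limit reached in only one run, brightness and count normal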;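 also: dexamethasone at 1 µM final in well for 30 min; nuclear minus cytoplasmic GR-EGFP mean intensity difference in channel 2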
* marks the source's active call; other numbers are inactive results; i = inactive; ? = inconclusive; . = not tested or not shown; + = active, no number.

SMILES | Dynein transport | Autophagy HCS | Furin inh | Insulin prom inh | Ins promoter up | HSV augment | Dynein confirm
OC(CNCCc1ccc(C(F)(F)F)cc1)COc1ccc2ccccc2c1 (stereo not given) | -4.82* | i | -10.8 | 13.9 | 0.73 | i | i
CCn1c2ccccc2c2cc(NC(=O)COC(=O)c3cc(S(N)(=O)=O)c(Cl)cc3Cl)ccc21 | 1.17 | i | 6.0 | . | 0.99 | i | .
CCOC(CNC(=O)Cc1c(C)nc2c(-c3ccccc3)c(C)nn2c1C)OCC | -0.0621 | i | -16.1 | . | 0.45 | i | .
S=C1NC2(CCCCC2)N=C1c1ccccc1 | 0.676 | i | -19.4 | 0.0 | -0.19 | i | .
NNC(=S)Nc1c(Br)cc(F)cc1Br | 0.408 | . | -13.8 | . | -0.13 | i | .
CCC(=O)Nc1nonc1-c1nc2ccccc2n1Cc1ccccc1 | -0.0284 | i | -20.5 | ? | 0.84 | i | .
COc1ccc([N+](=O)[O-])cc1NC(=O)COC(C)=O | -0.291 | i | -8.3 | ? | 1.66 | i | .
COc1ccc(C(=O)/C=C/C(=O)N(CC(=O)NC2CCCCC2)CC2CCCO2)c(O)c1 (stereo not given) | -4.74 | + | -4.3 | . | -0.36 | i | +
O=C(OCn1ncc(Br)c(Br)c1=O)c1ccc(F)cc1 | -5.1* | i | -15.4 | -185.7 | . | i | +
COc1ccc([N+](=O)[O-])c(S(=O)(=O)c2ccccc2)n1 | -5.53* | . | -15.3 | . | -0.03 | i | +
N#C/C(=C\c1cccs1)C(=O)c1ccccc1Cl | -4.93* | . | 4.1 | . | 0.18 | i | +
CC(C)(C)NC(=S)N/N=C\c1ccc(-c2ccc([N+](=O)[O-])cc2)o1 | -5.97 | . | -12.5 | . | . | i | i
CC1CCN(C(=O)c2ccc3c(Cl)c4c(nc3c2)CCCC4)CC1 | -6.05* | i | -22.9 | . | -0.08 | i | +
N#Cc1cccc(N=c2ssnc2Cl)c1 | -4.37 | i | 0.5 | -7.1 | 1.29 | i | +
CCN(CC)CCNC(=O)c1ccc(NC(=O)c2ccc(F)cc2F)cc1 | -0.505 | i | -17.0 | . | 1.37 | i | .
CC1(C)Oc2ccc(C(=O)NC3CC3)cc2N(CC(=O)N2CCOCC2)C1=O | -0.146 | i | -18.9 | 51.9 | -0.35 | i | .
Cc1cc(C)nc(NC(=O)Cc2ccc(Br)cc2)n1 | 0.655 | i | -13.8 | 42.9 | 0.2 | i | .
COc1cccc(SCc2noc(C(=O)NCC3CC3)c2C(=O)NCC2CC2)c1 | . | . | . | . | . | i | .
CSc1nc2ccc(NC(=O)c3cc4ccccc4o3)cc2s1 | 0.189 | i | -14.9 | . | -1.12 | i | .
COc1ccc(NC(=O)CC2(CC(=O)O)CCCC2)cn1 | -0.76 | i | -34.3 | . | 0.04 | i | .
C1CN(c2nc3nonc3nc2N2C[C@H]3CC[C@H]2C3)CCS1 | -0.396 | i | -7.7 | . | 0.67 | i | .
CCc1ccc(C2CC(=O)N3CN(c4ccccc4)CSC3=C2C#N)cc1 (stereo not given) | 1.51 | i | -11.1 | . | 0.19 | i | .
Cc1cc(-c2nnc(CCC(=O)N3CCN(Cc4cccnc4)CC3)o2)c(C)o1 | 0.165 | i | -22.3 | . | 0.03 | i | .
CCCCCCN(C(=O)CCCCCN1C(=O)NC(c2cccc([N+](=O)[O-])c2)C(C(=O)OCc2ccccc2)=C1C)C(C(=O)NCCCC)c1ccc(OCC(=O)OC)c(C(=O)OC)c1 (stereo not given) | 1.07 | . | -12.0 | . | 0.29 | . | .
CCc1cccc2cc3c(N)c(C(=O)Nc4ccc(S(=O)(=O)N5CCCC5)cc4)sc3nc12 | -6.64 | + | -9.3 | -203.0 | . | ? | i
SMILES | Dynein transport | Autophagy HCS | Furin inh | Insulin prom inh | Ins promoter up | HSV augment | Dynein confirm
CCCCc1c(C)c(C#N)c2nc3ccccc3n2c1Cl | -5.24* | i | -18.6 | 44.1 | 0.61 | i | +
CCN(Cc1ccc(OC)c(F)c1)C(=O)CCl | -4.32* | i | -15.9 | . | . | i | ?
O=C(NCCc1ccccc1)C(=O)NCC1CCNCC1 | -0.102 | i | -13.3 | . | . | i | .
c1ccc2c(N3CCOCC3)nc(N3CCOCC3)nc2c1 | 2.05 | i | 13.4 | 20.0 | . | i | .
CN(C)c1nc(C=C(C#N)C#N)c(Cl)n1-c1ccc(F)cc1 | -6.64* | i | -12.2 | . | 0.35 | i | +
CCN(CC)CC(=O)Nc1ccc(-c2nc3cc(NC(=O)CN(CC)CC)ccc3o2)cc1 | 0.627 | i | -59.9 | . | . | i | .
